UHRF1 binding – UHRF1 methylated DNA binding inhibitors, primary screen, counter-screen for MBD2 inhibitor project, biochemical, TR-FRET, human UHRF1, single concentration | E3 ubiquitin-protein ligase UHRF1 (Homo sapiens), Q96T88 | UHRF1 binding to methylated oligo | inhibition, % at 4.4 µM | 0.75% of 370,000 active | AID 687016, 2013; in the data active = inhibition above about 21%;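 note: UHRF1 SRA domain binding a hemimethylated CpG hairpin DNA probe; 0% = median of test compound wells and 100% = reference inhibitor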
LEDGF integ inh – blockers of LEDGF/p75-dependent integrase strand transfer – biochemical, TR-FRET, high throughput, primary screen; HIV-1 integrase (with human LEDGF/p75); TR-FRET IN-LEDGF/p75 DNA integration, Eu/Cy5; inhibition, % at 3.7 µM; 0.64% of 370,000 active;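 active = inhibition above the screen-wide mean plus 3 SD, cut at about 13% in these data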;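 note: signal is the Cy5 over europium emission ratio at 671 and 618 nm; 0% = plate median of compound wells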
rCAG binder – binders of r(CAG) RNA repeats, primary screen, biochemical, fluorescence. r(CAG) RNA repeat, TO-PRO-1 dye displacement fluorescence. inhibition, % at 3 µM. 1.3% of 370,000 active. AID 651821, 2012;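 active = inhibition above the plate cutoff, the mean of all test compounds on that plate plus 3 SD, cut at about 35% in these data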;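 note: 0% = DMSO alone and 100% = 100 µM mitoxantrone as full dye displacement; higher means more dye released from RNA so lower well fluorescence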
MBD2 DNA inh – inhibitors of MBD2 binding to methylated DNA, primary screen, biochemical, TR-FRET, DNA-binding domain, human. inhibition, % at 4.4 µM. 0.31% of 370,000 active. MBD2 binding to methylated oligonucleotide; in the data active = inhibition above about 13%
ATG4B inh – ATG4B protease inhibitors, primary screen, biochemical, fluorescence, uHTS | Cysteine protease ATG4B (Homo sapiens), Q9Y4P1 | ATG4B cleavage of LC3-PLA2, NBD-HPC fluorescence, 1 h | inhibition, % at 8.33 µM | 0.51% of 340,000 active; in the data active = inhibition above about 40%
CSN deneddyl inh – inhibitors of CSN-mediated cullin deneddylation, primary screen, biochemical, fluorescence polarization, uHTS. COP9 signalosome complex subunit 5 (Homo sapiens), Q92905. Purified CSN, SCF-Nedd8-OG deneddylation. inhibition, % at 12.5 µM. 0.38% of 360,000 active;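 active = pattern-corrected inhibition above about 35%, with an unprinted fluorescence ratio check between 0.5 and 1.5, limit read from the data, passing the limit was not always enough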;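 note: 0% = enzyme with substrate and 100% = substrate without enzyme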
Target sequence (Q92905 whole entry, looked up, one chain of several): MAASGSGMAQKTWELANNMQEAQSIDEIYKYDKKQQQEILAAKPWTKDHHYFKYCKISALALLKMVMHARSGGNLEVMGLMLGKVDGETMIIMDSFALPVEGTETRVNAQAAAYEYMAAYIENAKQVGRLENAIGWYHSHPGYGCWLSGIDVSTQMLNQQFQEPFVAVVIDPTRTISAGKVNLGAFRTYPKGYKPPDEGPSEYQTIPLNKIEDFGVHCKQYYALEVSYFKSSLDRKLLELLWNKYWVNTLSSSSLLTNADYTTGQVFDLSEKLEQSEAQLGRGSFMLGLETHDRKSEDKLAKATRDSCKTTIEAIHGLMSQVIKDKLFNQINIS
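Material: human Csn5 produced in HEK293T cells; Input: enzyme 0.24 nM; Reagent: SCFSkp2-Nedd8OG substrate at 10 nM final; Dosing: 12.5 µM compound; Incubation: 90 min reaction at room temperature; Detection: fluorescence polarization of the substrate; Evaluation: % inhibition of substrate cleavage by Csn5; Control set: substrate-only high control, full reaction low control.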
* hit, by the source's call. Hits are enriched below; roughly 3.1% of the tested compounds scored in any of these assays.

`COc1cc(/C=C2\C(=O)N(CCC#N)N=C2C)ccc1OCC(=O)Nc1ccccc1` gave UHRF1 binding 12, LEDGF integ inh 9, rCAG binder 3, MBD2 DNA inh 3, ATG4B inh -1 and CSN deneddyl inh -5.
For Cc1ccc(S(=O)(=O)N2CCOCC2)cc1NC(=O)Cn1nnc(-c2ccccc2)n1 the results were UHRF1 binding 0, LEDGF integ inh 1, rCAG binder 4, MBD2 DNA inh 2 and CSN deneddyl inh 2.
`COc1cc(/C=C/c2nc3ccccc3c(=O)[nH]2)ccc1O` gave UHRF1 binding -2, LEDGF integ inh -2, rCAG binder 3, MBD2 DNA inh -7 and CSN deneddyl inh 6.
`O=C(C1CCN(S(=O)(=O)c2cnc[nH]2)CC1)N1CCc2ccccc2C1` gave UHRF1 binding 30*, LEDGF integ inh -2, rCAG binder 2, MBD2 DNA inh -2, ATG4B inh 3 and CSN deneddyl inh -1.
CCN(C(=O)COC(=O)CNC(=O)c1sc2ccccc2c1Cl)C1CCCCC1 was read as UHRF1 binding 3, LEDGF integ inh 1, rCAG binder -2, MBD2 DNA inh 0, ATG4B inh -3 and CSN deneddyl inh -1.
CCOc1ccc2nc(S(=O)(=O)NC(=O)C3(C)CCN3C(=O)c3c(C)noc3C)sc2c1 (stereo unspecified) was read as UHRF1 binding 1, LEDGF integ inh -4, rCAG binder 10, MBD2 DNA inh 0 and CSN deneddyl inh -2.
`c1coc(-c2nc3ccccc3nc2-c2ccco2)c1` gave UHRF1 binding 53*, LEDGF integ inh 48*, rCAG binder 52*, MBD2 DNA inh 6, ATG4B inh 4 and CSN deneddyl inh 51.
`COc1cc(C(=O)NCCSc2ccc(Br)cc2)cc(OC)c1OC` gave UHRF1 binding 0, LEDGF integ inh 0, rCAG binder -8, MBD2 DNA inh 2, ATG4B inh -3 and CSN deneddyl inh 70*.
For CCCCCCC12C(=Cc3cc4c(cc31)OCCO4)c1cc(OC)c(OC)cc1C(CC(=O)NCc1ccccc1)N2C(=O)OC (stereo unspecified) the results were UHRF1 binding 2, LEDGF integ inh 6, rCAG binder 7 and MBD2 DNA inh 2.
COC(=O)[C@]12C[C@H](CC(=O)NCC3CCCCC3)C(=O)N(Cc3ccccc3)C1=C[C@H](COCc1ccccc1)O[C@@H]2C was read as UHRF1 binding 1, LEDGF integ inh 3, rCAG binder 2 and MBD2 DNA inh 2.
Cc1c(C(=O)O)cccc1-c1ccc(/C=N/n2cnnc2)o1 was read as UHRF1 binding 8, LEDGF integ inh 0, rCAG binder -3, MBD2 DNA inh 5, ATG4B inh -7 and CSN deneddyl inh 7.
Screening CCN(CC)C(=O)CC[C@@H]1CC[C@]2(CCCN(Cc3ccncc3)C2)O1 returned UHRF1 binding -3, LEDGF integ inh -2, rCAG binder 3 and MBD2 DNA inh 2.
`Cc1nc2ccc(NC(=O)c3ccc(S(=O)(=O)N(C)c4ccccc4)cc3)cc2s1` gave UHRF1 binding 26*, LEDGF integ inh 5, rCAG binder 13, MBD2 DNA inh 1, ATG4B inh -11 and CSN deneddyl inh 1.
For COc1ccc(CCCNC(=O)C2CCC(=O)N(Cc3ccc(Cl)cc3)C2)cc1 (stereo unspecified) the results were UHRF1 binding 26*, LEDGF integ inh -3, rCAG binder -7, MBD2 DNA inh 4, ATG4B inh -8 and CSN deneddyl inh -1.
`Cc1ccc(S(=O)(=O)NC(=O)c2cc(C)n(C3CC3)c2C)cc1` gave UHRF1 binding 0, LEDGF integ inh 1, rCAG binder 3, MBD2 DNA inh 0, ATG4B inh 2 and CSN deneddyl inh 0.
For CCCCc1cc(=O)oc2cc(C)cc(OCC(=O)NC(Cc3ccc(Cl)cc3)C(=O)O)c12 (stereo unspecified) the results were UHRF1 binding -1, LEDGF integ inh 2, rCAG binder 40*, MBD2 DNA inh -1, ATG4B inh -27 and CSN deneddyl inh -1.
`CC(C)CN1CN2Cc3ccccc3C2CS1(=O)=O` (stereo unspecified) gave UHRF1 binding -1, LEDGF integ inh -2, rCAG binder 6 and MBD2 DNA inh 4.
`O=C(CN1CCN(c2ccccn2)CC1)NC1CCCC1` gave UHRF1 binding 24*, LEDGF integ inh 1, rCAG binder -1, MBD2 DNA inh 10, ATG4B inh -4 and CSN deneddyl inh -5.
Cc1ccccc1CS(=O)(=O)Cc1ccc(C(=O)Nc2c(C)cccc2C)o1 was read as UHRF1 binding -1, LEDGF integ inh -1, rCAG binder 2 and MBD2 DNA inh -3.
`CCCCNC(=O)C[C@H]1C[C@@]2(C(=O)OC)C(=C[C@H](C(C)C)O[C@@H]2C2CC2)N(Cc2ccccc2)C1=O` gave UHRF1 binding 24*, LEDGF integ inh -2, rCAG binder -2 and MBD2 DNA inh 4.
For CCCCCCN1CCN(C2CN(Cc3cn(Cc4cc(C)cc(C)c4)nn3)S(=O)(=O)C2)CC1 (stereo unspecified) the results were UHRF1 binding 23*, LEDGF integ inh -3, rCAG binder -1, MBD2 DNA inh 4 and CSN deneddyl inh -3.
Screening Cc1cccc(C)c1NC(=O)COc1ccc2c(C)c(Cc3ccccc3)c(=O)oc2c1C returned UHRF1 binding 64*, LEDGF integ inh -2, rCAG binder 1, MBD2 DNA inh 2, ATG4B inh 13 and CSN deneddyl inh 2.
`O=c1cc(-c2ccc(O)c(O)c2)oc2cc(O)c([C@@H]3O[C@H](CO)[C@@H](O)[C@H](O)[C@H]3O)c(O)c12` gave UHRF1 binding -4, LEDGF integ inh 57*, rCAG binder -2, MBD2 DNA inh -4, ATG4B inh -1 and CSN deneddyl inh -4.
COc1ccccc1NC(=O)CSc1nnc(CCC(=O)Nc2ccccc2F)n1C was read as UHRF1 binding 21*, LEDGF integ inh -1, rCAG binder 1, MBD2 DNA inh 4, ATG4B inh -4 and CSN deneddyl inh 6.
For C=CCn1c(=O)/c(=C/c2ccc(C)o2)s/c1=C(/C#N)C(=O)c1ccccc1 the results were UHRF1 binding -4, LEDGF integ inh 3, rCAG binder 26, MBD2 DNA inh -4, ATG4B inh 2 and CSN deneddyl inh 45*.
COc1ccc(S[C@]2(C(=O)NCCCN(C)C)CC(=O)N[C@@H]2c2ccc(OC)cc2)cc1 was read as UHRF1 binding -2, LEDGF integ inh 0, rCAG binder 0 and MBD2 DNA inh -2.
For COc1ccc(S[C@]2(C(=O)N3CCN(C(C)=O)CC3)CC(=O)N(S(=O)(=O)c3ccc(F)cc3)[C@@H]2c2ccc(OC)cc2)cc1 the results were UHRF1 binding -2, LEDGF integ inh 2, rCAG binder 9 and MBD2 DNA inh -5.

Screening data from PubChem BioAssay.
